Results from ChEMBL document CHEMBL3864174, “Scaffold-Hopping of Aurones: 2-Arylideneimidazo[1,2-a]pyridinones as Topoisomerase IIα-Inhibiting Anticancer Agents” (ACS Med Chem Lett, 2016).
Active and inactive are the calls of the source. The calls are words filed in the database; no cut-off is given here.

How the values were obtained:
[1] = target: DNA topoisomerase 2-alpha (Homo sapiens) (UniProt P11388); test: Inhibition of human Topo2alpha-mediated kDNA decatenation at 100 uM after 30 mins by SDS-based agarose gel electrophoresis
DNA topoisomerase 2-alpha (Homo sapiens), sequence (P11388 whole entry): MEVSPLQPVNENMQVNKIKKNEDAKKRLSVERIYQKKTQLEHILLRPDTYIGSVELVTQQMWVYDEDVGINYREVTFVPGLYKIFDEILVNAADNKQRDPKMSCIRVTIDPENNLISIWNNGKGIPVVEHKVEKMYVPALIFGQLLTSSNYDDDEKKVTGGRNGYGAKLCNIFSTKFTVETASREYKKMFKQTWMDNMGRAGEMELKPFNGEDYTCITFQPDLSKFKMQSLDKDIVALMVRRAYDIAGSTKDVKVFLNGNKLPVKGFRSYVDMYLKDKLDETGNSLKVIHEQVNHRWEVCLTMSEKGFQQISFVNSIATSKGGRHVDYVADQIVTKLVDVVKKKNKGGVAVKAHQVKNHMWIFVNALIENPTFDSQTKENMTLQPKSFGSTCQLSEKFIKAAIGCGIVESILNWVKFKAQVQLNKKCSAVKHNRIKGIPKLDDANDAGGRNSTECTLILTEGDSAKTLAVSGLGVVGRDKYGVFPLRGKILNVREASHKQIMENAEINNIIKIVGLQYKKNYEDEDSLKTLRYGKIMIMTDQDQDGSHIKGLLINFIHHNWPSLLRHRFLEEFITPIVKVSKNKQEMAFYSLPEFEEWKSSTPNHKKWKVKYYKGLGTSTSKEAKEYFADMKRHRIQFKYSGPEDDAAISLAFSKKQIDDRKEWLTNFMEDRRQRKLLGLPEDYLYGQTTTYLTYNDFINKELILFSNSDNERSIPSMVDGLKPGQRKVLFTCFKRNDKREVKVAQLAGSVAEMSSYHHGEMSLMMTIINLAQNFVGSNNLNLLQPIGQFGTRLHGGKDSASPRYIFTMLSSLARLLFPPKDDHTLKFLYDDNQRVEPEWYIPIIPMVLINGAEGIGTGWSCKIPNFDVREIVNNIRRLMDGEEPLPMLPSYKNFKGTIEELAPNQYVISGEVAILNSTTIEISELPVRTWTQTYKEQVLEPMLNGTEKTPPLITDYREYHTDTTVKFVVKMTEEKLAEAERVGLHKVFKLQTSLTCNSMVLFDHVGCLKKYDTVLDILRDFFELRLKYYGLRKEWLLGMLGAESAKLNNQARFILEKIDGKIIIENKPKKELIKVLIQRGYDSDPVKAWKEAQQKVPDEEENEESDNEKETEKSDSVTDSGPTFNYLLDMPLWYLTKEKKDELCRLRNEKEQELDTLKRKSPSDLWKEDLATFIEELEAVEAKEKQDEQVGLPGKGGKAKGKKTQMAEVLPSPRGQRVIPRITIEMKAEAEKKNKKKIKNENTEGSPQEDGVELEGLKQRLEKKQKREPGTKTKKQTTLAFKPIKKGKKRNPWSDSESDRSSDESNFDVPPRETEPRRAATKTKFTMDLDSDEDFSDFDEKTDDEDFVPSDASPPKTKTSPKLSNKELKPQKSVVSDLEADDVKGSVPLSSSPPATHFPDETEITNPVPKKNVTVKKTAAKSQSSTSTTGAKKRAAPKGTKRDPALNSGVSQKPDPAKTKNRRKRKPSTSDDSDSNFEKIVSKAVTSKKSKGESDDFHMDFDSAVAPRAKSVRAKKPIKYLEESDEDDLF

[2] = (§1) Cytotoxicity against HEK293T cells assessed as cells growth inhibition after 48 hrs by MTT assay; format: functional, cell-based; details: Homo sapiens, HEK-293T
Outline: (§2)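 MTT colorimetric assay. HEK-293T (kidney line) and VERO cells were tested, and the IC50 was taken as the concentration giving 50% growth inhibition.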

HEK-293T [3] = test: as §1; format: functional, cell-based; details: Homo sapiens; outline: as §2
[4] = Cytotoxicity against African green monkey Vero cells assessed as cells growth inhibition after 48 hrs by MTT assay; format: toxicity, cell-based, Chlorocebus sabaeus; details: for IC50 at 48 h: African green monkey (Chlorocebus sabaeus), Vero cells; for Activity: chlorocebus sabaeus, vero, 48 h; outline: as §2
MCF7 [5] = test: Cytotoxicity against human MCF7 cells assessed as cells growth inhibition after 48 hrs by MTT assay; format: functional, cell-based
[6] = Cytotoxicity against human MDA-MB-231 cells assessed as reduction in cell viability after 48 hrs by MTT assay; format: functional, cell-based; details: MDA-MB-231, 48 h
[7] = Cytotoxicity against human MDA-MB-468 cells assessed as reduction in cell viability after 48 hrs by MTT assay; format: functional, cell-based; details: MDA-MB-468, 48 h
HEK-293T [8] = test: (§3) Cytotoxicity against HEK293T cells assessed as reduction in colony formation after 48 hrs by crystal violet-staining based assay; format: functional; details: Homo sapiens
[9] = Cytotoxicity against African green monkey Vero cells assessed as reduction in colony formation after 48 hrs by crystal violet-staining based assay; format: toxicity, cell-based; details: chlorocebus sabaeus; for Activity: vero, 48 h; for CC50 at 48 h: Vero cells, read-out: LC50
MCF7 [10] = test: Cytotoxicity against human MCF7 cells assessed as reduction in colony formation after 48 hrs by crystal violet-staining based assay; format: functional, cell-based
[11] = as §3; format: functional; details: Homo sapiens, HEK-293T, read-out: LC50 (the source's name)
[12] = Cell cycle arrest in human MCF7 cells assessed as accumulation at G2/M phase at 2000 nM after 48 hrs by propidium iodide-staining based FACS analysis; format: functional
[13] = Cell cycle arrest in human MCF7 cells assessed as accumulation at G0 phase at 2000 nM after 48 hrs by propidium iodide-staining based FACS analysis; format: functional
[14] = Inhibition of tubulin polymerization in human MCF7 cells assessed as suppression of protein assembly after 15 mins by spectrophotometric analysis; format: cell-based
[15] = target: DNA topoisomerase 2-alpha (Homo sapiens) (UniProt P11388); test: Poison activity at human Topo2alpha using pUC19 as substrate assessed as DNA cleavage-complex formation at 100 uM measured after 20 mins by ethidium bromide staining based SDS-agarose gel electrophoresis
[16] = Binding affinity to DNA (unknown origin) assessed as occurrence of hypochromism after 1 hr by UV-Vis spectrophotometric analysis
Outline: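 UV absorption of DNA near 260 nm, recorded with and without increasing compound concentrations; hypochromism was taken as the binding read-out.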

[17] = Cell cycle arrest in human MCF7 cells assessed as accumulation at subG1 phase at 100 nM after 48 hrs by propidium iodide-staining based FACS analysis (reference value: 0.8 +/- 0.1 %); format: functional
[18] = Cell cycle arrest in human MCF7 cells assessed as accumulation at G2/M phase at 70 nM after 48 hrs by propidium iodide-staining based FACS analysis (reference value: 41 +/- 2.8 %); format: functional
MCF7 [19] = test: Inhibition of topoisomerase in human MCF7 cell nuclear lysates assessed as reduction in relaxation of supercoiled plasmid DNA NFkB substrate at 10 to 70 nM after 30 mins by ethidium bromide-staining based agarose gel electrophoresis
Outline: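 Ex vivo topoisomerase assay using MCF-7 nuclear lysate with NFkB plasmid as substrate. Compound ranged from 10 nM to 75 nM, with lanes for plasmid alone and untreated lysate, and an etoposide lane at 45 µM.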

SMILES | inhibition [1] | IC50 [2] [nM] | IC50 at 48 h [4] [nM] | Activity (MCF7 [10]) | CC50 [11] [nM] | CC50 at 48 h [9] [nM] | further results
O=C1/C(=C/c2ccc(Br)cc2)Oc2ccccc21 | Active | 900 | 2400 | Dose-dependent effect |  |  | growth inhibition (GI) (HEK-293T [3]): Dose-dependent effect; Activity [4]: Dose-dependent effect; growth inhibition (GI) (MCF7 [5]): Dose-dependent effect; IC50 [6]: 600 to 840 nM; IC50 [7]: 600 to 840 nM; Activity (HEK-293T [8]): Dose-dependent effect; Activity [9]: Dose-dependent effect
CN(C)c1ccc(/C=C2\N=C3C=CC=CN3C2=O)cc1 | Active |  |  |  |  |  | 
O=C1/C(=C/c2ccc(Cl)cc2)N=C2C=CC(Cl)=CN12 | Active | 45 | 1500 | Active | 40 | 1500 | 
O=C1/C(=C/c2ccc(Cl)cc2)N=C2C=CC=CN12 | Active | 30 | 200 | Active | 40 | 1500 | 
COc1cccc(/C=C2\N=C3C=CC=CN3C2=O)c1 | Active | 80 | 1500 | Active | 75 | 1500 | 
CC1=CN2C(=O)/C(=C/c3ccc(Cl)cc3)N=C2C=C1 | Active |  |  |  |  |  | 
O=C1/C(=C/c2ccc(Cl)cc2)N=C2C=CC(Br)=CN12 | Active |  |  |  |  |  | 
COc1ccc(/C=C2\N=C3C=CC(Cl)=CN3C2=O)cc1 |  | 80 | 1500 | Active | 40 | 1500 | 
COc1ccc(/C=C2\Oc3ccccc3C2=O)cc1 [4'-METHOXY-AURONE] | Active | 700 | 2500 | Dose-dependent effect |  |  | growth inhibition (GI) (HEK-293T [3]): Dose-dependent effect; Activity [4]: Dose-dependent effect; growth inhibition (GI) (MCF7 [5]): Dose-dependent effect; IC50 [6]: 600 to 840 nM; IC50 [7]: 600 to 840 nM; Activity (HEK-293T [8]): Dose-dependent effect; Activity [9]: Dose-dependent effect
O=C1/C(=C/c2ccc(Cl)cc2)N=C2C(Br)=CC(Br)=CN12 | Active |  |  |  |  |  | 
COc1ccc(OC)c(/C=C2\N=C3C=CC=CN3C2=O)c1 | Active | 150 | 1500 | Active | 60 | 1500 | 
COc1cc(/C=C2\N=C3C=CC=CN3C2=O)cc(OC)c1OC |  | 10 | 200 | Active | 55 | 1000 | 
COc1cc([C@@H]2c3cc4c(cc3[C@@H](O[C@@H]3O[C@@H]5CO[C@@H](C)O[C@H]5[C@H](O)[C@H]3O)[C@H]3COC(=O)[C@H]23)OCO4)cc(OC)c1O [ETOPOSIDE] | Active | 22000 | 50000 |  |  |  | 
O=C1/C(=C/c2ccc(O)cc2)N=C2C=CC=CN12 |  | 40 | 1500 | Active | 50 | 1500 | 
COc1ccc(/C=C\c2cc(OC)c(OC)c(OC)c2)cc1O [COMBRETASTATIN A4] |  |  |  |  |  |  | Activity [12]: Active; Activity [13]: Active; IC50 [14]: 2500 nM
O=C1/C(=C/c2ccc(Br)cc2)N=C2C=CC=CN12 | Active | 45 | 200 | Dose-dependent effect | 20 | 1500 | Activity [15]: Active; Kb [16]: 2.5e+06 M⁻¹; growth inhibition (GI) (HEK-293T [3]): Dose-dependent effect; Activity [4]: Dose-dependent effect; growth inhibition (GI) (MCF7 [5]): Dose-dependent effect; IC50 [6]: 76 nM; IC50 [7]: 70 nM; Activity (HEK-293T [8]): Dose-dependent effect; Activity [9]: Dose-dependent effect; Activity [17]: 19.9%; Activity [18]: 33.2%; IC50 [14]: 60 nM; inhibition (MCF7 [19]): Active
